Experimental data taken from ChEMBL document CHEMBL4613227, “Synthesis and evaluation of the HIF-1α inhibitory activity of 3(5)-substituted-4-(quinolin-4-yl)- and 4-(2-phenylpyridin-4-yl)pyrazoles as inhibitors of ALK5” (Bioorg Med Chem Lett, 2020).
Active and inactive are the calls of the source. The calls are words filed in the database; no cut-off is given here.

Columns and labels:
[1] = target: Mitogen-activated protein kinase 14 (Homo sapiens, UniProt Q16539); assay: Inhibition of recombinant human p38alpha expressed in Escherichia coli assessed as residual activity at 10 uM (reference value: 100 +/- 0.1%)
Mitogen-activated protein kinase 14, sequence (Q16539 whole entry, the tested form may be a part): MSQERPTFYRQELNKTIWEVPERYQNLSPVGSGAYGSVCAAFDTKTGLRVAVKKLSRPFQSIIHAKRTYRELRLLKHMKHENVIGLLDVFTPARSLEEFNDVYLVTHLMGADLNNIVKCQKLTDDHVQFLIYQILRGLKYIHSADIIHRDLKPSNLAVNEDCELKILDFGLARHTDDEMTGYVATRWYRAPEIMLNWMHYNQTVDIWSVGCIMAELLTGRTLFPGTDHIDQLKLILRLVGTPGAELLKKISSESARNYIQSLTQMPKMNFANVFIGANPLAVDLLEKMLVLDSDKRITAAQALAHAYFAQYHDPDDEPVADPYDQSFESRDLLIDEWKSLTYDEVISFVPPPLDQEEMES
Outline: (§1)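 Single-point kinase screen at 10 μM, in duplicate; ALK5 as human GST-fusion from baculovirus/Sf9, p38α as untagged human protein from E. coli; residual activity relative to DMSO vehicle, mean ± SD of two independent experiments.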

[2] = target: T1, TGF-beta receptor type-1 (Homo sapiens) (UniProt P36897); assay: Inhibition of recombinant GST-tagged human ALK5 expressed in baculovirus infected Sf9 insect cells assessed as residual activity at 10 uM; outline: as §1
T1 sequence (whole entry): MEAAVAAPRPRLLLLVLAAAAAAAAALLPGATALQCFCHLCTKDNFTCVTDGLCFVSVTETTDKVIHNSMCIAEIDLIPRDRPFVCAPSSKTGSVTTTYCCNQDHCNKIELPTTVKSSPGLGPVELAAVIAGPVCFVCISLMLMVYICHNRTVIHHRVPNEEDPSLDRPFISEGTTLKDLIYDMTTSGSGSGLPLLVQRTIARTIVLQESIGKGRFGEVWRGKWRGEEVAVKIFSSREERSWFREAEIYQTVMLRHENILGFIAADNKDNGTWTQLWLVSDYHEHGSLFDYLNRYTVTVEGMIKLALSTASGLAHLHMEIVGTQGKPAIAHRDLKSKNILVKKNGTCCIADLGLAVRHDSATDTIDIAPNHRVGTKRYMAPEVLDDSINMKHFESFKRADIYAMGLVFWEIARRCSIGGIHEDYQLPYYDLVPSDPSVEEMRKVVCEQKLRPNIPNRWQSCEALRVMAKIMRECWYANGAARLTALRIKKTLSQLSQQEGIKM

TGF-beta receptor type-1 = target: T2, TGF-beta receptor type-1 (Homo sapiens, UniProt P36897); assay: Inhibition of recombinant GST-tagged human ALK5 expressed in baculovirus infected Sf9 insect cells
T2 sequence (P36897 whole entry): T1 sequence (whole entry)
Outline: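 IC50 determination against ALK5 (human GST-fusion, Sf9 baculovirus) and p38α (untagged human, E. coli); values averaged from three independent experiments run in triplicate.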

[3] = target: Hypoxia-inducible factor 1-alpha (Homo sapiens) (UniProt Q16665); assay: Inhibition of HIF1alpha transcriptional activity in hypoxia-induced human HCT116 cells co-transfected with luciferase reporter plasmid containing six copies of HREs and pRL-CMV plasmid by luciferase reporter gene assay; type: cell-based; conditions: HCT-116
Hypoxia-inducible factor 1-alpha (Homo sapiens), sequence (Q16665 whole entry, looked up): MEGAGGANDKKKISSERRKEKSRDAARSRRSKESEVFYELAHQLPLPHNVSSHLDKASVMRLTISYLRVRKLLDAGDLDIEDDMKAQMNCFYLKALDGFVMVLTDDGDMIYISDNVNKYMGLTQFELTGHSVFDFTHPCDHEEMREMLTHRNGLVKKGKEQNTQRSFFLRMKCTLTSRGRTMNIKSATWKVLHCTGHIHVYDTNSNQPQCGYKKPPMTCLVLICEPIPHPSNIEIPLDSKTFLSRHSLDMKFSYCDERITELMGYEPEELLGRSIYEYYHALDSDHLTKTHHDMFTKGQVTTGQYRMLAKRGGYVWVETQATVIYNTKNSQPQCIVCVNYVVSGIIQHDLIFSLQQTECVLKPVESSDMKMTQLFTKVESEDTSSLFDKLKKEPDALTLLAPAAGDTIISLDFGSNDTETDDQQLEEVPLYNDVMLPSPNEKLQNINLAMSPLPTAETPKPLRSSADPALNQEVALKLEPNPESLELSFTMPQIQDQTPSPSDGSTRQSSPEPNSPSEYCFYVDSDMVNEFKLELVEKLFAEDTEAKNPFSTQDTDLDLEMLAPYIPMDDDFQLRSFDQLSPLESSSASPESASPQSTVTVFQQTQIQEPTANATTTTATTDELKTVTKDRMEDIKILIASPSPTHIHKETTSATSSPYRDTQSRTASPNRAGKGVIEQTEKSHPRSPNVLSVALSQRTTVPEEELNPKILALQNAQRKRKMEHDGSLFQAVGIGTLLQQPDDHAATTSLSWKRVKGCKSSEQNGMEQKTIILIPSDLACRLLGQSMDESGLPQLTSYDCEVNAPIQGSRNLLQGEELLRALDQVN
Outline: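 HCT116 transiently co-transfected with pGL3-HRE-luciferase and pRL-CMV; after 24 h, incubated under hypoxia with graded concentrations; luciferase activity read; mean ± SD, three independent experiments.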

HCT-116 [4] = assay: Cytotoxicity against human HCT116 cells up to 50 uM after 24 hrs by MTT assay; type: cell-based; conditions: hct-116, 24 h
Outline: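 Cell viability of HCT116 by MTT after 24 h exposure to graded concentrations up to 50 μM.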

HCT-116 [5] = assay: Inhibition of hypoxia-induced HIF1alpha protein expression in human HCT116 cells incubated for 12 hrs under hypoxic condition by Western blot analysis; type: functional, cell-based
Outline: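 HCT116 held under normoxia or hypoxia 12 h with graded concentrations; nuclear extracts probed for HIF-1α by Western blot, Topo-I as loading control.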

HCT-116 [6] = assay: Induction of apoptosis in human HCT116 cells assessed as viable cells at 50 uM after 12 hrs by Annexin-V/PI-staining based flow cytometric analysis (reference value: 95.3%); type: functional; conditions: HCT-116, 12 h, read-out: Activity
HCT-116 [7] = assay: Induction of apoptosis in human HCT116 cells assessed as PARP cleavage at 50 uM after 12 hrs by Western blot analysis; type: functional, cell-based
HCT-116 [8] = assay: Induction of apoptosis in human HCT116 cells assessed as PARP cleavage at 50 uM preincubated for 12 hrs followed by TNF-stimulation and measured after 24 hrs by Western blot analysis; type: functional, cell-based
Outline: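 HCT116 pretreated 12 h with 50 μM, then TNF (10 ng/mL) 24 h; whole cell extracts blotted for cleaved caspase-8, cleaved caspase-3, cleaved PARP, tubulin.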

HCT-116 [9] = assay: Down regulation of TNF-induced MMP9 protein expression in human HCT116 cells at 50 uM pretreated for 12 hrs followed by TNF stimulation and measured after 24 hrs by Western blot analysis; type: functional, cell-based
Outline: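 HCT116 pretreated 12 h with 50 μM, then TNF (10 ng/mL) 24 h; whole cell extracts immunoblotted for ICAM-1, MMP-9, VEGF with tubulin as loading reference.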

HCT-116 [10] = assay: Down regulation of TNF-induced MMP9 mRNA expression in human HCT116 cells at 50 uM pretreated for 12 hrs followed by TNF stimulation and measured after 12 hrs by Western blot analysis; type: functional, cell-based; conditions: in the assay text read “RT-PCR analysis” for “Western blot analysis”
Outline: (§2)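 HCT116 preincubated 12 h with graded concentrations, then TNF 10 ng/mL for a further 12 h; ICAM-1, VEGF, MMP-9 transcripts measured by RT-PCR, GAPDH for equal RNA loading.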

HCT-116 [11] = assay: Down regulation of TNF-induced VEGF mRNA expression in human HCT116 cells at 50 uM pretreated for 12 hrs followed by TNF stimulation and measured after 12 hrs by Western blot analysis; type: functional, cell-based; conditions: in the assay text read “RT-PCR analysis” for “Western blot analysis”; outline: as §2

Activity [1]: 3%
Activity [2]: 2%
IC50 (TGF-beta receptor type-1): 69 nM
inhibition [3]: Dose-dependent effect
SMILES: Cc1cccc(-c2nn(CC(=S)Nc3cccc(C#N)c3)cc2-c2ccnc3ccccc23)n1
Activity (HCT-116 [4]): Non-Toxic
inhibition (HCT-116 [5]): Dose-dependent effect
viability at 50 µM (HCT-116 [6]): 85.2%
Activity (HCT-116 [7]): Active
Activity (HCT-116 [8]): Active
Activity (HCT-116 [9]): Active
Activity (HCT-116 [10]): Active
Activity (HCT-116 [11]): Active
